The values that follow come from ChEMBL document CHEMBL4411280, “Synthesis, structure activity relationship and in vitro anti-influenza virus activity of novel polyphenol-pentacyclic triterpene conjugates” (Eur J Med Chem, 2019).

The source made the active and inactive calls. The rule behind the calls is not given here.

Data set [1] can be described thus: Cytotoxicity against MDCK cells after 40 hrs by CellTiter-Glo assay. To be noted: dog. The format is cell-based, Canis lupus familiaris. Put shortly:
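MDCK cells grown overnight in medium with 1% FBS, then exposed to increasing compound concentrations for 40 h. Viability measured by CellTiter-Glo luminescence, and CC50 derived from it.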

Data set [2] relates to Influenza A virus. The data set is described as follows: Antiviral activity against Influenza A virus A/WSN/33/H1N1 infected in MDCK cells assessed as reduction in virus-induced cytopathic effect after 40 hrs by CellTiter-Glo assay. The format is functional, organism-based. To be noted: A/WSN/33/H1N1, MDCK. Put shortly: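 MDCK cells seeded overnight, infected with influenza A/WSN/33 (H1N1) at MOI 0.1. Kept in DMEM with 1% FBS, test compound, TPCK-treated trypsin and 1% final DMSO for 40 h. Cell viability read by CellTiter-Glo luminescence. IC50 taken from dose-response.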

Data set [3] relates to Influenza A virus. Nature of the data set: Antiviral activity against Influenza A virus A/WSN/33/H1N1 infected in MDCK cells assessed as reduction in virus-induced cytopathic effect at 50 uM after 40 hrs by CellTiter-Glo assay. Type of data set: functional, organism-based. The method in brief:
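Single-concentration screen at 50 μM final. MDCK cells infected with A/WSN/33 (H1N1) at MOI 0.1 in DMEM/1% FBS with TPCK-trypsin for 40 h, viability by CellTiter-Glo. 0.5% DMSO final as negative control, oseltamivir as positive control. Triplicate experiments, standard deviations shown.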
(In general: Protection from cytopathic effect is a common read-out in antiviral testing.)

A further data set deals with MDCK. Nature of the data set: Cytotoxicity against MDCK cells at 50 uM after 40 hrs by CellTiter-Glo assay. The format is cell-based, Canis lupus familiaris. As to conditions: dog. Put shortly: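 Single-concentration toxicity screen at 50 μM final on MDCK cells for 40 h, read by CellTiter-Glo. 0.5% DMSO final as negative control. Triplicate experiments, standard deviations shown.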

The target of data set [4] is Hemagglutinin (Influenza A virus (A/Puerto Rico/8/1934(H1N1)), UniProt P03452). The data set is described as follows: Binding affinity to recombinant Influenza A virus (A/California/04/2009 (H1N1)) hemagglutinin by SPR assay. The method in brief:
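HA immobilised on the sensor chip to about 16,000 RU. Compounds injected as analytes at various concentrations in PBS-P running buffer (10 mM phosphate, 2.7 mM KCl, 137 mM NaCl, 0.05% P20, […]), with 60 s contact and 60 s dissociation. KD determined.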
On the technique in general: SPR reads the build-up and loss of mass on a sensor chip optically.

The target in data set [5] is Hemagglutinin (Influenza A virus) (UniProt B4URE7). The data set is described as follows: Inhibition of Influenza A virus A/WSN/33/H1N1 HA-mediated hemagglutination of chicken RBC measured after 30 mins. The method in brief: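 Compound serially diluted 3-fold in saline and mixed with an equal volume of A/WSN/33 virus (2 HA units). Freshly prepared chicken RBCs (1% v/v in saline) added. Incubated 30 min at room temperature, then agglutination scored visually. PBS as negative control, anti-HA antibody tested in parallel.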
Sequence of Hemagglutinin (Influenza A virus) (B4URE7 as listed by the source): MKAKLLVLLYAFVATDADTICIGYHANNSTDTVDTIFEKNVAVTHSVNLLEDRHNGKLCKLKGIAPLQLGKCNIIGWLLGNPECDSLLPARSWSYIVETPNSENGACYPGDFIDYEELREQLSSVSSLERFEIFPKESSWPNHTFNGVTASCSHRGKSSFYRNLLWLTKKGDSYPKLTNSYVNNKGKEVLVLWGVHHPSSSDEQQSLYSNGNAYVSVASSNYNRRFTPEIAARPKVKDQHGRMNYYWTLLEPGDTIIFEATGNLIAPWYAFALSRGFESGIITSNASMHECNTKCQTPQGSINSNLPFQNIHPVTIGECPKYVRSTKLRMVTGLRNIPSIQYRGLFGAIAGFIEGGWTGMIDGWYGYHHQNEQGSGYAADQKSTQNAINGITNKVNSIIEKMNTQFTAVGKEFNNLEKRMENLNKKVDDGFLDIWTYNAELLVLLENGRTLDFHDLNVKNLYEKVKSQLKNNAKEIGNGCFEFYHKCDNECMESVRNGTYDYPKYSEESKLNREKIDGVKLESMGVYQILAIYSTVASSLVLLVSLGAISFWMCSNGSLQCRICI

Sequence of Hemagglutinin (Influenza A virus (A/Puerto Rico/8/1934(H1N1)), UniProt P03452) (P03452 whole entry): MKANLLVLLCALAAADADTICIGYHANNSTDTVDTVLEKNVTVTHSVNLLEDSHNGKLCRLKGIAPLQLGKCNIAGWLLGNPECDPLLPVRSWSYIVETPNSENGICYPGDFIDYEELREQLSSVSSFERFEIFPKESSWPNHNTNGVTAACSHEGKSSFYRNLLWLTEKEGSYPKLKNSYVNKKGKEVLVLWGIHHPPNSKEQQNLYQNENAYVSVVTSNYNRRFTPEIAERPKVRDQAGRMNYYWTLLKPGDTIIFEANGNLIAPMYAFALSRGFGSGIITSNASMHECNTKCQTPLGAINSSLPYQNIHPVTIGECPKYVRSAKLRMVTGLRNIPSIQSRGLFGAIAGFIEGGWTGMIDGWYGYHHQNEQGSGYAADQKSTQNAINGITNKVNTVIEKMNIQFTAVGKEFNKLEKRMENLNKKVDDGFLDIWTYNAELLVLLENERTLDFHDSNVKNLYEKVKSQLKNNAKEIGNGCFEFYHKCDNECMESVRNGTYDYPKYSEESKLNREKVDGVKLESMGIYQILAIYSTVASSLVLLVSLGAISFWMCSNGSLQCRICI

For orientation: CC50 means the concentration giving 50% cytotoxicity. A higher CC50 goes with better tolerance by the cells. In general, IC50 refers to the concentration at which inhibition is half-maximal. The compound `CCOC(=O)C1=C[C@@H](OC(CC)CC)[C@H](NC(C)=O)[C@@H](N)C1` [OSELTAMIVIR] yielded a CC50 at 40 h in data set [1] above 200 µM. Moreover, the IC50 in the data set on Influenza A virus [2] was found to be 16.5 µM.

For the compound `C=C(C)[C@@H]1CC[C@]2(C(=O)NCCNC(=O)c3ccccc3O)CC[C@]3(C)[C@H](CC[C@@H]4[C@@]5(C)CC[C@H](O)C(C)(C)[C@@H]5CC[C@]43C)[C@@H]12`, the result with Influenza A virus [3] was Active. For the same compound, the CC50 at 40 h in data set [1] is above 100 µM. Also, in the data set with Influenza A virus [2], the IC50 was 9.55 µM. Moreover, the Activity result in the data set with MDCK is “Non-Toxic”.

As a reminder, the Kd is a measure of binding affinity in units of concentration. On to `CC1(C)CC[C@]2(C(=O)NCCNC(=O)c3ccccc3O)CC[C@]3(C)C(=CC[C@@H]4[C@@]5(C)CC[C@H](O)C(C)(C)[C@@H]5CC[C@]43C)[C@@H]2C1`, for which the outcome in the data set with Influenza A virus [3] was Active. The Kd in data set [4] came to 36 µM. The CC50 at 40 h in data set [1] is above 100 µM. Besides, in the data set on Influenza A virus [2], the 50% inhibitory concentration (IC50) stood at 7.65 µM. For the same compound, in the data set on MDCK, the Activity result is on record as “Non-Toxic”.

As for `C[C@H]1[C@H](C)CC[C@]2(C(=O)O)CC[C@]3(C)C(=CC[C@@H]4[C@@]5(C)CC[C@H](O)C(C)(C)[C@@H]5CC[C@]43C)[C@H]12` [URSOLIC ACID], the Kd in data set [4] was found to be 46.5 µM.

For the compound `C[C@H]1[C@H](C)CC[C@]2(C(=O)NCCNC(=O)c3ccccc3O)CC[C@]3(C)C(=CC[C@@H]4[C@@]5(C)CC[C@H](O)C(C)(C)[C@@H]5CC[C@]43C)[C@H]12`, the result in the data set with Influenza A virus [3] was Active. Further, the Kd in data set [4] was 15.6 µM. In addition, in data set [1], the CC50 at 40 h is above 100 µM. Further, the IC50 with Influenza A virus [2] turned out to be 5.8 µM. In addition, the inhibition entry in data set [5] was “Dose-dependent effect”. In the data set with MDCK, the Activity entry is “Non-Toxic”.

As to `CC1(C)CC[C@]2(C(=O)NCCNC(=O)c3ccccc3O)[C@H](O)C[C@]3(C)C(=CC[C@@H]4[C@@]5(C)CC[C@H](O)C(C)(C)[C@@H]5CC[C@]43C)[C@@H]2C1`, the outcome with Influenza A virus [3] was Active. Moreover, the CC50 at 40 h in data set [1] was above 100 µM. For the same compound, the IC50 in the data set on Influenza A virus [2] worked out at 5.84 µM. The Activity result in the data set with MDCK is on record as “Non-Toxic”.

For `C[C@H]1[C@H](C)CC[C@]2(C(=O)NCCNC(=O)c3cc(OCc4ccccc4)c(OCc4ccccc4)c(OCc4ccccc4)c3)CC[C@]3(C)C(=CC[C@@H]4[C@@]5(C)CC[C@H](O)C(C)(C)[C@@H]5CC[C@]43C)[C@H]12`, the result in the data set on Influenza A virus [3] was Active. Besides, the CC50 at 40 h in data set [1] was above 100 µM. In addition, the IC50 in the data set on Influenza A virus [2] amounted to 32.9 µM. Moreover, the Activity result in the data set with MDCK is reported as “Non-Toxic”.

Take `C[C@H]1[C@H](C)CC[C@]2(C(=O)NCCNC(=O)/C=C/c3ccccc3)CC[C@]3(C)C(=CC[C@@H]4[C@@]5(C)CC[C@H](O)C(C)(C)[C@@H]5CC[C@]43C)[C@H]12`: the result in the data set with Influenza A virus [3] was Active. In data set [1], the CC50 at 40 h is above 100 µM. Besides, in the data set with Influenza A virus [2], the IC50 was determined as 18.3 µM. Moreover, in the data set on MDCK, the Activity result was “Non-Toxic”.

As for `C=C(C)[C@@H]1CC[C@]2(C(=O)NCCNC(=O)c3cc(O)c(O)c(O)c3)CC[C@]3(C)[C@H](CC[C@@H]4[C@@]5(C)CC[C@H](O)C(C)(C)[C@@H]5CC[C@]43C)[C@@H]12`, the outcome in the data set with Influenza A virus [3] was Active. In addition, the Activity result in the data set on MDCK is listed as “Toxic”.

Regarding `CC1(C)CC[C@]2(C(=O)NCCNC(=O)c3cc(OCc4ccccc4)c(OCc4ccccc4)c(OCc4ccccc4)c3)[C@H](O)C[C@]3(C)C(=CC[C@@H]4[C@@]5(C)CC[C@H](O)C(C)(C)[C@@H]5CC[C@]43C)[C@@H]2C1`, in the data set with Influenza A virus [3], the outcome was Active. Further, in the data set with MDCK, the Activity entry is given as “Non-Toxic”.

As to `C=C(C)[C@@H]1CC[C@]2(C(=O)NCCNC(=O)/C=C/c3ccc(O)cc3)CC[C@]3(C)[C@H](CC[C@@H]4[C@@]5(C)CC[C@H](O)C(C)(C)[C@@H]5CC[C@]43C)[C@@H]12`, the outcome in the data set on Influenza A virus [3] was Active. This compound also yielded a CC50 at 40 h in data set [1] above 100 µM. Besides, in the data set on Influenza A virus [2], the IC50 turned out to be 15.7 µM. Further, in the data set with MDCK, the Activity result is on record as “Non-Toxic”.

In the case of `CC1(C)CC[C@]2(C(=O)NCCNC(=O)c3cc(OCc4ccccc4)c(OCc4ccccc4)c(OCc4ccccc4)c3)CC[C@]3(C)C(=CC[C@@H]4[C@@]5(C)CC[C@H](O)C(C)(C)[C@@H]5CC[C@]43C)[C@@H]2C1`, in the data set on Influenza A virus [3], the outcome was Active. For the same compound, the Activity result in the data set with MDCK is reported as “Non-Toxic”.

For `CC1(C)CC[C@]2(C(=O)NCCNC(=O)c3ccc(O)cc3O)[C@H](O)C[C@]3(C)C(=CC[C@@H]4[C@@]5(C)CC[C@H](O)C(C)(C)[C@@H]5CC[C@]43C)[C@@H]2C1`, the Activity result in the data set with MDCK is reported as “Toxic”.
